One assay deals with A549. Kind of assay: Antiproliferative activity against human A549 cells after 48 hrs by MTT assay. It is filed as functional, cell-based. The note with it: A549, 48 h. The method in brief: (§1)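 MTT viability read-out; cells cultured in DMEM and exposed to compound for 48 h. IC50 taken as the concentration giving 50% inhibition of tumour cell proliferation.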
For orientation: Tetrazolium dyes change colour on reduction, which living cells bring about.

A further assay deals with HT-29. Briefly: Antiproliferative activity against human HT-29 cells after 48 hrs by MTT assay. The format is functional, cell-based. As to conditions: HT-29, 48 h. The procedure, abridged: as §1
The next assay deals with HeLa. Kind of assay: Antiproliferative activity against human HeLa cells after 48 hrs by MTT assay. It is filed as functional, cell-based. The procedure, abridged: as §1
The nature of assay [1]: Inhibition of tubulin polymerization at 30 uM. The procedure, abridged:
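GTP addition starts the reaction, run protected from light at 37 °C. Polymerization followed as fluorescence increase at 360/420 nm excitation/emission; % inhibition calculated against untreated control.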

Assay [2] is described as follows: Inhibition of tubulin polymerization at 3 uM. The procedure, abridged: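 Reaction started by GTP addition and run protected from light at 37 °C. Polymerization followed as fluorescence increase at 360/420 nm excitation/emission. Percent inhibition calculated relative to untreated control.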

Each structure is given as a SMILES string. Where only a bound is given, the exact number is not on record here.

One may read the IC50 as the concentration at which inhibition is half-maximal. A higher IC50 goes with lower potency. As for `O=C(Cn1cc(-c2ccsc2)nn1)c1ccccc1`, the IC50 in the assay on A549 was 260 µM; with HT-29, above 300 µM; with HeLa, above 300 µM.
In the case of `Cc1ccc(C(=O)Cn2cc(-c3ccccc3)nn2)cc1`, the IC50 with A549, in the assay with HT-29 and with HeLa was above 300 µM throughout.
For the compound `O=C(Cn1cc(-c2ccccc2)nn1)c1ccccc1`, the concentration for half-maximal inhibition (IC50) with A549, in the assay on HT-29 and in the assay on HeLa was above 300 µM throughout.
Regarding `O=C(Cn1cc(-c2ccccn2)nn1)c1ccccc1`, the IC50 in the assay on A549, with HT-29 and in the assay on HeLa was above 300 µM in each case.
Regarding `COc1ccc(-c2cn(CC(=O)c3ccccc3)nn2)cc1`, the results for the 50% inhibitory concentration (IC50) in the assay on A549, with HT-29 and in the assay on HeLa were 187 µM, above 300 µM and above 300 µM, respectively.
Consider `O=C(Cn1cc(CO)nn1)c1ccccc1`, for which the half-inhibitory concentration (IC50) in the assay with A549, in the assay with HT-29 and in the assay on HeLa was above 300 µM throughout.
`O=C(Cn1cc(-c2ccccc2)nn1)c1ccc(Cl)cc1`: the IC50 in the assay on A549, in the assay on HT-29 and with HeLa was above 300 µM each time.
In the case of `COc1ccc2cc(-c3cn(CC(=O)c4ccccc4)nn3)ccc2c1`, the 50% inhibitory concentration (IC50) with A549, in the assay with HT-29 and in the assay on HeLa was above 300 µM in each case.
The term inhibition denotes how much of the control response was suppressed. Low values mean little suppression, high ones strong suppression. Turning to `Cc1ccc(-c2cn(CC(=O)c3ccccc3)nn2)cc1`, the half-inhibitory concentration (IC50) was 292 µM in the assay with A549, 238 µM in the assay on HT-29 and above 300 µM in the assay with HeLa. In assay [1], this compound returned an inhibition of 2.8%.
As to `COc1cc([C@@H]2c3cc4c(cc3[C@H](O)[C@H]3COC(=O)[C@H]23)OCO4)cc(OC)c1OC`, the inhibition in assay [2] worked out at 58.1%.
On to `CCCCCCc1cn(CC(=O)c2ccccc2)nn1`, for which the IC50 in the assay on A549, in the assay on HT-29 and with HeLa was above 300 µM throughout.
As to `COc1cc2c(c(OC)c1OC)-c1ccc(OC)c(=O)cc1[C@@H](NC(C)=O)CC2` [COLCHICINE], the half-maximal inhibitory concentration (IC50) in the assay on A549, in the assay with HT-29 and in the assay on HeLa was below 1 µM in each case. In assay [2], this compound came in with an inhibition of 53.8%.
Turning to `COc1ccc(C(=O)Cn2cc(-c3ccccc3)nn2)cc1`, the figures for the concentration for half-maximal inhibition (IC50) in the assay with A549, in the assay on HT-29 and in the assay on HeLa were above 300 µM, 49 µM and above 300 µM, respectively. This compound also displayed an inhibition in assay [1] of 14.1%.
With `CC(C(=O)c1ccccc1)n1cc(-c2ccccc2)nn1` (configuration not stated), the 50% inhibitory concentration (IC50) in the assay with A549, with HT-29 and in the assay with HeLa was above 300 µM throughout.
With `O=C(Cn1cc(-c2ccccc2)nn1)c1ccc(Br)cc1`, the IC50 with A549, in the assay on HT-29 and in the assay with HeLa was above 300 µM in each case.
Consider `CCC(C(=O)c1ccccc1)n1cc(-c2ccccc2)nn1` (configuration not stated), for which the IC50 in the assay on A549 came to 26 µM; with HT-29, 116 µM; with HeLa it was 155 µM. In addition, in assay [1], the inhibition was found to be 19.3%.
Consider `CCCCCc1ccc(-c2cn(CC(=O)c3ccccc3)nn2)cc1`, for which the IC50 with A549, in the assay on HT-29 and in the assay with HeLa was above 300 µM each time.
`Cc1cc(C)c(-c2cn(CC(=O)c3ccccc3)nn2)cc1C`: the IC50 in the assay on A549 is 91 µM; in the assay with HT-29, 190 µM; in the assay with HeLa, above 300 µM. This compound also returned an inhibition in assay [1] of 6.6%.

The values are drawn from ChEMBL document CHEMBL1275319, “Synthesis and cytotoxicity evaluation of novel 1,4-disubstituted 1,2,3-triazoles via CuI catalysed 1,3-dipolar cycloaddition” (Eur J Med Chem, 2010).
